Results of several laboratories.
Compare with care: the assays were run in different laboratories.
Target: TGF-beta receptor type-1 (TGFBR1, Homo sapiens, UniProt P36897)
Residues used in one study (P36897 34-503): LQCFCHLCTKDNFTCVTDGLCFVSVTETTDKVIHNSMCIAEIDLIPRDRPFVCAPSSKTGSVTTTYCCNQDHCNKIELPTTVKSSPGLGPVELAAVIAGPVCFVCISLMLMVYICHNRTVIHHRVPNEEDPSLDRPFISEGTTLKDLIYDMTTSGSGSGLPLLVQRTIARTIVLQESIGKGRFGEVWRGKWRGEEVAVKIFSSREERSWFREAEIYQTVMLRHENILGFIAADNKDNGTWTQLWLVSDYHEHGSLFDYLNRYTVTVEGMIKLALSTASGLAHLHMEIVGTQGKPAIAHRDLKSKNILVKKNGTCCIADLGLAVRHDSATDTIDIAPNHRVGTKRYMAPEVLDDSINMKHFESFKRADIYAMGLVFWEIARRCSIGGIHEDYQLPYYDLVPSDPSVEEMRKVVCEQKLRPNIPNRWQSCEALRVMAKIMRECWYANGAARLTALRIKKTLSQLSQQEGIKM

SMILES	test	conditions	remaining binding
FC(F)(F)Oc1cccc(-c2cnc3ccc(-c4ccncc4)nn23)c1	cell-free assay, competition with immobilised ligand	5 µM	83%
COc1ncc2cc3ccccc3nc2c1C#N	cell-free assay, competition with immobilised ligand	5 µM	92%
C[C@@H]1CCN(c2nccc(-c3cnn4ncccc34)n2)C1	binding	1 µM	98%
CNC(=O)[C@@H]1CC[C@@H](n2c(-c3ccc4cnccc4c3)nc3ccc(C(=O)NCc4cccc(C(N)=O)c4)cc32)C1	binding, competition with immobilised ligand	1 µM	88%
O=C(c1ccc(Nc2ncc(Cl)c(-c3cc4ccccc4s3)n2)cc1)N1CCC(N2CCCC2)CC1	binding, competition with immobilised ligand	1 µM	52%
C[C@H](c1ccc(F)cc1)N(Cc1cccc(C(=O)O)c1)C(=O)c1cnc2ccccc2c1	cell-free assay, competition with immobilised ligand	1 µM	96%
CN(CCCC(F)(F)F)c1nccc(-c2cnn3ncccc23)n1	binding	1 µM	100%
Nc1c(C(=O)NCc2ccc(C(=O)NCCCC3CCCCC3)cc2)cnn1-c1ccccc1	cell-free assay, competition with immobilised ligand	0.1 µM	100%
COc1cnc(Nc2cccc(S(N)(=O)=O)c2)nc1N1CCN(c2ccccc2)C(=O)C1	binding, competition with immobilised ligand	1 µM	100%
O=C(c1ccc(Nc2nccc(-c3cc4ccccc4s3)n2)cc1)N1CCC(N2CCCC2)CC1	binding, competition with immobilised ligand	1 µM	91%
CN(C)c1nccc(-c2cnc3ncccn23)n1	binding	1 µM	82%
C[C@@H](c1ccc(-n2cnc3c(N)ncnc32)cc1)N1CCc2nn(C)c(Cc3ccccc3)c2C1=O	binding, competition with immobilised ligand	0.1 µM	82%
O=C(NCC1CCOCC1)c1n[nH]cc1NC(=O)c1c(F)cccc1F	binding, competition with immobilised ligand	1 µM	96%
N[C@@H]1CCN(c2nccc(-c3cnn4ncccc34)n2)C1	binding	1 µM	92%
Cc1nc(C2CCN(C(=O)c3ccc(OC(F)(F)F)cc3N)CC2)c2ncc(N3CCN(C)CC3)cc2n1	cell-free assay, competition with immobilised ligand	1 µM	80%
CN(C)c1nccc(-c2cnn3ncccc23)n1	binding	1 µM	100%
C[C@@H]1CN(c2ccc3ncc(-c4ccc5[nH]nc(C6CC6)c5c4)n3n2)C[C@H](C)O1	binding, competition with immobilised ligand	50 nM	100%
Cc1c(C(=O)O)cc(-c2ccc(C3CCNCC3)cc2)c2ccc(-c3ccc(C(F)(F)F)cc3)cc12	cell-free assay, competition with immobilised ligand	1 µM	89%
c1cnn2ncc(-c3ccnc(N4CCC45COC5)n3)c2c1	binding	1 µM	78%
FC(F)(F)c1ccc2c(c1)nc(-c1cccnc1)n2C1CC1	cell-free assay, competition with immobilised ligand	1 µM	78%
c1cncc(-c2cccc(Nc3nccc(NC4CCCCC4)n3)c2)c1	binding, competition with immobilised ligand	10 µM	75%
COc1ccc2c(c1)O[C@H](c1ccc(OC)c(OC)c1)C[C@@H]2NC(=O)C1(c2ccc3c(c2)OC(F)(F)O3)CC1	cell-free assay, competition with immobilised ligand	1 µM	100%
O=C(NCCCN1CCOCC1)c1ccc(Nc2ncc(Cl)c(-c3ccc(Cl)s3)n2)cc1	binding, competition with immobilised ligand	1 µM	69%
O=S(=O)(NC1CCC(c2cc(F)ccc2F)(S(=O)(=O)c2ccc(Cl)cc2)CC1)C(F)(F)F (stereo not shown)	cell-free assay, competition with immobilised ligand	1 µM	100%
Nc1ncc2c(n1)-c1c([nH]c3ccc(C#CC4CC4)cc13)CCCC2	binding, competition with immobilised ligand	1 µM	86%
